# ChEMBL document CHEMBL1154986, “New anti-malarial phenylpropanoid conjugated iridoids from Morinda morindoides” (Bioorg Med Chem Lett, 2010)
# Columns and labels:
# [1] = Cytotoxicity against human KB-3-1 cells at 150 uM after 72 hrs by MTT assay; assay type: cell-based; settings: read-out: GI
# Plasmodium falciparum = experiment: Antimalarial activity against cycloguanil-resistant Plasmodium falciparum CDC1 assessed as inhibition of ring stage parasitaemia after 48 hrs by Giemsa staining; assay type: functional, organism-based; settings: CDC1, 48 h
# How it was run: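 Sorbitol-synchronized ring-stage culture (0.5% parasitemia, 4% hematocrit type O human RBC) in RPMI 1640 with 10% heat-inactivated type O human serum, HEPES, glutamine, NaHCO3, hypoxanthine, gentamycin; 5% CO2/5% O2/90% N2, 37 °C. Samples from DMSO stock diluted in medium, 1% DMSO final; 48 h. Proliferation counted on Giemsa thin films, 10,000 erythrocytes per film, triplicate. Quinine as control.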
# [2] = Cytotoxicity against human KB-3-1 cells after 72 hrs by MTT assay; assay type: cell-based; settings: KB 3-1, 72 h
# How it was run: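 KB-3-1 cells grown in RPMI 1640 with 10% newborn calf serum, glutamine, kanamycin, 5% CO2, 37 °C. 1.0 × 10^4 cells per well, then sample added in medium containing 2% DMSO; 72 h at 37 °C. MTT (2 mg/mL in PBS) added afterwards; growth inhibition from absorbance at 540 nm. Mitomycin C as positive control.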
SMILES,"inhibition at 72 h, 150 µM [1] [%]",IC50 (Plasmodium falciparum),IC50 [2] [µg/mL],IC90 (Plasmodium falciparum) [µg/mL]
COC(=O)C1=CO[C@@H](O[C@@H]2O[C@H](COC(C)=O)[C@@H](O)[C@H](O)[C@H]2O)[C@H]2[C@@H]1C=C[C@@]21C=C([C@H](O)c2ccc(O)c(OC)c2)C(=O)O1,9.3,100 nM,–,–
COC(=O)C1=CO[C@@H](O[C@@H]2O[C@H](COC(C)=O)[C@@H](O)[C@H](O)[C@H]2O)[C@H]2[C@@H]1C=C[C@@]21C=C([C@H](O)c2ccc(O)cc2)C(=O)O1,4.3,4100 nM,–,–
COC(=O)C1=CO[C@@H](O[C@@H]2O[C@H](CO)[C@@H](O)[C@H](O)[C@H]2O)[C@H]2[C@@H]1C=C[C@@]21C=C([C@H](O)c2ccc(O)c(OC)c2)C(=O)O1,13.1,21900 nM,–,–
COC(=O)C1=CO[C@@H](O[C@@H]2O[C@H](CO)[C@@H](O)[C@H](O)[C@H]2O)[C@H]2[C@@H]1C=C[C@@]21C=C([C@H](O)c2ccc(O)cc2)C(=O)O1,13.4,800 nM,–,–
COC(=O)C1=CO[C@@H](O[C@@H]2O[C@H](CO)[C@@H](O)[C@H](O)[C@H]2O)[C@H]2[C@@H]1C=C[C@@]21C=C(C(=O)c2ccc(O)c(OC)c2)C(=O)O1 [DEHYDROMETHOXYGAERTNEROSIDE],6.1,40 nM,–,–
CO[C@@]12[C@H](COC(N)=O)C3=C(C(=O)C(C)=C(N)C3=O)N1C[C@@H]1N[C@@H]12 [MITOMYCIN],–,–,0.1,–
C=C[C@H]1CN2CC[C@H]1C[C@H]2[C@H](O)c1ccnc2ccc(OC)cc12 [QUININE],–,0.04 µg/mL,–,0.09
